The results in this text go back to ChEMBL document CHEMBL1141824, “The antiproliferative effect of acridone alkaloids on several cancer cell lines” (J Nat Prod, 1999).

Holding throughout (type): functional, cell-based
Assay [1] deals with CCRF-HSB-2. Kind of assay: Antiproliferative activity against human CCRF-HSB-2 cells after 3 days by alamar blue assay. The note with it: CCRF-HSB-2, 72 h. The method, boiled down: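 Suspension line maintained in RPMI1640 with 10% FBS. 10⁴ cells per well were preincubated 24 h, then mixed with an equal volume of serially diluted samples (DMSO up to 0.4%) and exposed for 3 days. Staining was alamar Blue for 24 h. Growth was expressed as % of untreated control from blank-subtracted A570−A595. Triplicate points.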

Assay [2] deals with TGBC11TKB. Kind of assay: Antiproliferative activity against human TGBC11TKB cells after 3 days by alamar blue assay. The note with it: 72 h. The method, boiled down: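 TGBC11TKB, a lymph-node-metastasized gastric cancer line, was grown in DMEM with 5% FBS. 2×10^3 cells per well were plated, grown 24 h, then given medium with serial dilutions (final DMSO ≤0.4%) for 3 days. alamar Blue was then added for 6 h. Read-out was blank-corrected A570−A595 as % of untreated control, in triplicate.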
(In general: Resazurin is reduced to fluorescent resorufin, in cell work by metabolically active cells.)

Assay [3] relates to B16. The experiment in a line: Antiproliferative activity against mouse B16 cells after 3 days by alamar blue assay. The note with it: B16, 72 h. In short, it runs like this:
(§1)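 Cells kept in DMEM with 10% heat-inactivated FBS. 2×10^3 cells per well were grown 24 h, then an equal volume of medium with serial sample dilutions was added (DMSO ≤0.4%). After 3 days, alamar Blue was added for 6 h. Proliferation was taken as blank-corrected (A570−A595) as % of untreated growth control. Triplicates.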

Assay [4] concerns A549. The experiment in a line: Antiproliferative activity against human A549 cells after 3 days by alamar blue assay. The note with it: A549, 72 h. In short, it runs like this:
as §1

Molecules are shown by their SMILES.

The term IC50 denotes the concentration at which inhibition is half-maximal. A lower IC50 goes with greater potency. Take `COc1cc(O)c2c(=O)c3cccc(O)c3n(C)c2c1OC` [CITRUSININE-I]: the IC50 in assay [1], in assay [2], in assay [3] and in assay [4] was over 40 µM throughout.

As to `CC(C)=CCc1c2c(c3c(c1O)c(=O)c1cccc(O)c1n3C)C=CC(C)(C)O2`, the IC50 in assay [1] was 5.41 µM; in assay [2], 2.13 µM; in assay [3], 8.04 µM; in assay [4] it was 9.37 µM.

Take `COc1c(O)ccc2c(=O)c3c(O)cc4c(c3n(C)c12)C=CC(C)(C)O4` [CITRACRIDONE I]: the IC50 in assay [1], in assay [2], in assay [3] and in assay [4] was over 40 µM throughout.

With `COc1cc(O)c2c(=O)c3ccc(O)c(OC)c3n(C)c2c1` [CITPRESSINE II], the half-inhibitory concentration (IC50) in assay [1], in assay [2], in assay [3] and in assay [4] was over 40 µM each time.

`CC1(C)C=Cc2c(cc(O)c3c(=O)c4ccccc4[nH]c23)O1`: the IC50 in assay [1] worked out at 3.1 µM; in assay [2], 2.07 µM; in assay [3], 5.05 µM; in assay [4] it was 6.37 µM.

In the case of `CC(C)=CCc1c2c(c3[nH]c4c(O)cccc4c(=O)c3c1O)C=CC(C)(C)O2` [ATALAPHYLLININE], the IC50 in assay [1] turned out to be 2.5 µM; in assay [2], 1.43 µM; in assay [3] it was 4.63 µM; in assay [4], 6.26 µM.

As to `CC(C)=CCc1c(O)cc(O)c2c(=O)c3ccccc3n(C)c12` [GLYCOCITRINE II], the IC50 in assay [1], in assay [2], in assay [3] and in assay [4] was over 40 µM each time.

As to `COc1cc(O)c2c(=O)c3ccc(OC)c(O)c3n(C)c2c1` [GRANDISINE I], the IC50 in assay [1] is 29.2 µM; in assay [2] it was 19.3 µM; in assay [3], over 40 µM; in assay [4] it was 24.4 µM.

On to `COc1cc2c(c3[nH]c4ccccc4c(=O)c13)C=CC(C)(C)O2`, for which the IC50 in assay [1], in assay [2], in assay [3] and in assay [4] was over 40 µM throughout.

Consider `COc1cc(O)c2c(=O)c3cccc(O)c3n(C)c2c1CC=C(C)C` [GLYCOCITRINE I], for which the IC50 in assay [1], in assay [2], in assay [3] and in assay [4] was over 40 µM in each case.

Turning to `CC(C)=CCc1c2c(c3c(c1O)c(=O)c1ccccc1n3C)C=CC(C)(C)O2`, the IC50 in assay [1], in assay [2], in assay [3] and in assay [4] was over 40 µM in each case.

Turning to `CC1(C)C=Cc2c(cc(O)c3c(=O)c4cccc(O)c4[nH]c23)O1` [ATOLAPHYLLIDINE], the IC50 in assay [1] is 4.65 µM; in assay [2], 2.83 µM; in assay [3], 5.58 µM; in assay [4], 6.98 µM.

Turning to `COc1ccc2c(=O)c3c(O)cc4c(c3n(C)c2c1OC)C=CC(C)(C)O4` [CITRACRIDONE II], the IC50 in assay [1], in assay [2], in assay [3] and in assay [4] was over 40 µM in each case.

For `Cn1c2ccccc2c(=O)c2c(O)cc3c(c21)C=CC(C)(C)O3` [NORACRONYCINE], the concentration for half-maximal inhibition (IC50) in assay [1], in assay [2], in assay [3] and in assay [4] was over 40 µM each time.

In the case of `Cn1c2c(O)cccc2c(=O)c2c(O)cc3c(c21)C=CC(C)(C)O3`, the IC50 in assay [1] is 23.6 µM; in assay [2] it was 16.2 µM; in assay [3], over 40 µM; in assay [4] it was over 40 µM.
